According to ChEMBL document CHEMBL5058577, “EUbOPEN Chemogenomics Library 2 (Multiplex)” (2022):

System: Fibroblast
Experiment: Multiplex assay against human fibroblast
Format: toxicity, cell-based
How it was run: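 Imaging took place on a CQ1 microscope at 37°C and 5% CO2 once compound had been added to live cells stained at seeding with Hoechst33342, BioTracker Green Microtubule Cytoskeleton Dye, MitoTracker Red and Annexin V Alexa Fluor 680. CellPathfinder machine-learning gating classed cells as Hoechst high-intensity objects or normal cells, classed normal cells as having healthy, pyknosed or fragmented nuclei, and classed pyknosed cells as mitotic or apoptotic. Tubulin, mitochondrial-mass and membrane-permeability phenotypes are per cents of the healthy-nucleus cells.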

[1] = 12 h, 1 µM, compound concentration 1 uM, replicate 1
[2] = 12 h, 1 µM, compound concentration 1 uM, replicate 2
[3] = 12 h, 10 µM, compound concentration 10 uM, replicate 1
[4] = 12 h, 10 µM, compound concentration 10 uM, replicate 2
[5] = 24 h, 1 µM, compound concentration 1 uM, replicate 1
[6] = 24 h, 1 µM, compound concentration 1 uM, replicate 2
[7] = 24 h, 10 µM, compound concentration 10 uM, replicate 1
[8] = 24 h, 10 µM, compound concentration 10 uM, replicate 2
[9] = 48 h, 1 µM, compound concentration 1 uM, replicate 1
[10] = 48 h, 1 µM, compound concentration 1 uM, replicate 2
[11] = 48 h, 10 µM, compound concentration 10 uM, replicate 1
[12] = 48 h, 10 µM, compound concentration 10 uM, replicate 2

SMILES: Cc1nn(C)c2nc(NNC(=O)Nc3cc(Cl)nc(Cl)c3)cc(C(C)C)c12
- Population Apoptotic (%) [1]: 62%
- Population Fragmented Nuclei (%) [1]: 15%
- Population Healthy Nuclei (%) [1]: 68%
- Population Hoechst High Intensity Objects (%) [1]: 3%
- Population Membrane Permeable-Phenotype (%) [1]: 0%
- Population Mitochondria Different-Phenotype (%) [1]: 4%
- Population Mitotic Cells (%) [1]: 37%
- Population Normal (%) [1]: 96%
- Population Pyknosed Nuclei (%) [1]: 15%
- Population Tubulin-Different-Phenotype (%) [1]: 27%
- Total Cell Count [1]: 178
- Population Apoptotic (%) [2]: 37%
- Population Fragmented Nuclei (%) [2]: 31%
- Population Healthy Nuclei (%) [2]: 53%
- Population Hoechst High Intensity Objects (%) [2]: 2%
- Population Mitochondria Different-Phenotype (%) [2]: 7%
- Population Mitotic Cells (%) [2]: 62%
- Population Normal (%) [2]: 97%
- Population Tubulin-Different-Phenotype (%) [2]: 46%
- Total Cell Count [2]: 179
- Population Apoptotic (%) [3]: 53%
- Population Fragmented Nuclei (%) [3]: 12%
- Population Healthy Nuclei (%) [3]: 63%
- Population Hoechst High Intensity Objects (%) [3]: 3%
- Population Membrane Permeable-Phenotype (%) [3]: 2%
- Population Mitochondria Different-Phenotype (%) [3]: 15%
- Population Mitotic Cells (%) [3]: 46%
- Population Normal (%) [3]: 96%
- Population Pyknosed Nuclei (%) [3]: 23%
- Population Tubulin-Different-Phenotype (%) [3]: 89%
- Total Cell Count [3]: 139
- Population Apoptotic (%) [4]: 21%
- Population Fragmented Nuclei (%) [4]: 33%
- Population Healthy Nuclei (%) [4]: 56%
- Population Hoechst High Intensity Objects (%) [4]: 7%
- Population Membrane Permeable-Phenotype (%) [4]: 5%
- Population Mitochondria Different-Phenotype (%) [4]: 6%
- Population Mitotic Cells (%) [4]: 78%
- Population Normal (%) [4]: 92%
- Population Pyknosed Nuclei (%) [4]: 10%
- Total Cell Count [4]: 140
- Population Apoptotic (%) [5]: 59%
- Population Fragmented Nuclei (%) [5]: 18%
- Population Healthy Nuclei (%) [5]: 68%
- Population Hoechst High Intensity Objects (%) [5]: 1%
- Population Membrane Permeable-Phenotype (%) [5]: 1%
- Population Mitochondria Different-Phenotype (%) [5]: 3%
- Population Mitotic Cells (%) [5]: 40%
- Population Normal (%) [5]: 98%
- Population Pyknosed Nuclei (%) [5]: 12%
- Population Tubulin-Different-Phenotype (%) [5]: 29%
- Total Cell Count [5]: 176
- Population Apoptotic (%) [6]: 62%
- Population Fragmented Nuclei (%) [6]: 21%
- Population Hoechst High Intensity Objects (%) [6]: 2%
- Population Membrane Permeable-Phenotype (%) [6]: 2%
- Population Mitochondria Different-Phenotype (%) [6]: 6%
- Population Mitotic Cells (%) [6]: 37%
- Population Normal (%) [6]: 97%
- Population Pyknosed Nuclei (%) [6]: 9%
- Population Tubulin-Different-Phenotype (%) [6]: 50%
- Total Cell Count [6]: 174
- Population Apoptotic (%) [7]: 52%
- Population Fragmented Nuclei (%) [7]: 12%
- Population Healthy Nuclei (%) [7]: 69%
- Population Hoechst High Intensity Objects (%) [7]: 4%
- Population Membrane Permeable-Phenotype (%) [7]: 1%
- Population Mitochondria Different-Phenotype (%) [7]: 22%
- Population Mitotic Cells (%) [7]: 47%
- Population Normal (%) [7]: 95%
- Population Pyknosed Nuclei (%) [7]: 18%
- Population Tubulin-Different-Phenotype (%) [7]: 95%
- Total Cell Count [7]: 130
- Population Apoptotic (%) [8]: 25%
- Population Fragmented Nuclei (%) [8]: 28%
- Population Healthy Nuclei (%) [8]: 61%
- Population Hoechst High Intensity Objects (%) [8]: 8%
- Population Membrane Permeable-Phenotype (%) [8]: 0%
- Population Mitochondria Different-Phenotype (%) [8]: 6%
- Population Mitotic Cells (%) [8]: 75%
- Population Normal (%) [8]: 91%
- Population Pyknosed Nuclei (%) [8]: 9%
- Population Tubulin-Different-Phenotype (%) [8]: 89%
- Total Cell Count [8]: 132
- Population Apoptotic (%) [9]: 71%
- Population Fragmented Nuclei (%) [9]: 18%
- Population Healthy Nuclei (%) [9]: 73%
- Population Hoechst High Intensity Objects (%) [9]: 1%
- Population Membrane Permeable-Phenotype (%) [9]: 1%
- Population Mitochondria Different-Phenotype (%) [9]: 2%
- Population Mitotic Cells (%) [9]: 28%
- Population Normal (%) [9]: 98%
- Population Pyknosed Nuclei (%) [9]: 7%
- Population Tubulin-Different-Phenotype (%) [9]: 30%
- Total Cell Count [9]: 188
- Population Apoptotic (%) [10]: 57%
- Population Fragmented Nuclei (%) [10]: 34%
- Population Healthy Nuclei (%) [10]: 62%
- Population Hoechst High Intensity Objects (%) [10]: 2%
- Population Membrane Permeable-Phenotype (%) [10]: 2%
- Population Mitotic Cells (%) [10]: 42%
- Population Normal (%) [10]: 97%
- Population Pyknosed Nuclei (%) [10]: 3%
- Population Tubulin-Different-Phenotype (%) [10]: 36%
- Total Cell Count [10]: 184
- Population Apoptotic (%) [11]: 93%
- Population Fragmented Nuclei (%) [11]: 16%
- Population Healthy Nuclei (%) [11]: 70%
- Population Hoechst High Intensity Objects (%) [11]: 8%
- Population Membrane Permeable-Phenotype (%) [11]: 2%
- Population Mitochondria Different-Phenotype (%) [11]: 31%
- Population Mitotic Cells (%) [11]: 6%
- Population Normal (%) [11]: 91%
- Population Pyknosed Nuclei (%) [11]: 13%
- Population Tubulin-Different-Phenotype (%) [11]: 96%
- Total Cell Count [11]: 129
- Population Apoptotic (%) [12]: 62%
- Population Fragmented Nuclei (%) [12]: 38%
- Population Healthy Nuclei (%) [12]: 56%
- Population Hoechst High Intensity Objects (%) [12]: 3%
- Population Mitochondria Different-Phenotype (%) [12]: 5%
- Population Mitotic Cells (%) [12]: 37%
- Population Normal (%) [12]: 96%
- Population Pyknosed Nuclei (%) [12]: 5%
- Population Tubulin-Different-Phenotype (%) [12]: 85%
- Total Cell Count [12]: 155

SMILES: COc1cc(OC2CCN(C(C)=O)CC2)ccc1C(=O)N1CCC(N2C(=O)OCc3ccccc32)CC1
- Population Apoptotic (%) [1]: 41%
- Population Fragmented Nuclei (%) [1]: 12%
- Population Healthy Nuclei (%) [1]: 64%
- Population Hoechst High Intensity Objects (%) [1]: 5%
- Population Membrane Permeable-Phenotype (%) [1]: 2%
- Population Mitochondria Different-Phenotype (%) [1]: 5%
- Population Mitotic Cells (%) [1]: 58%
- Population Normal (%) [1]: 94%
- Population Pyknosed Nuclei (%) [1]: 22%
- Population Tubulin-Different-Phenotype (%) [1]: 32%
- Total Cell Count [1]: 157
- Population Apoptotic (%) [2]: 40%
- Population Fragmented Nuclei (%) [2]: 29%
- Population Healthy Nuclei (%) [2]: 52%
- Population Hoechst High Intensity Objects (%) [2]: 3%
- Population Membrane Permeable-Phenotype (%) [2]: 0%
- Population Mitochondria Different-Phenotype (%) [2]: 3%
- Population Mitotic Cells (%) [2]: 59%
- Population Normal (%) [2]: 96%
- Population Pyknosed Nuclei (%) [2]: 17%
- Population Tubulin-Different-Phenotype (%) [2]: 34%
- Total Cell Count [2]: 159
- Population Apoptotic (%) [3]: 52%
- Population Fragmented Nuclei (%) [3]: 10%
- Population Healthy Nuclei (%) [3]: 73%
- Population Hoechst High Intensity Objects (%) [3]: 3%
- Population Membrane Permeable-Phenotype (%) [3]: 0%
- Population Mitochondria Different-Phenotype (%) [3]: 6%
- Population Mitotic Cells (%) [3]: 48%
- Population Normal (%) [3]: 96%
- Population Pyknosed Nuclei (%) [3]: 16%
- Population Tubulin-Different-Phenotype (%) [3]: 54%
- Total Cell Count [3]: 161
- Population Apoptotic (%) [4]: 37%
- Population Fragmented Nuclei (%) [4]: 32%
- Population Healthy Nuclei (%) [4]: 40%
- Population Hoechst High Intensity Objects (%) [4]: 6%
- Population Membrane Permeable-Phenotype (%) [4]: 2%
- Population Mitochondria Different-Phenotype (%) [4]: 10%
- Population Mitotic Cells (%) [4]: 62%
- Population Normal (%) [4]: 93%
- Population Pyknosed Nuclei (%) [4]: 28%
- Population Tubulin-Different-Phenotype (%) [4]: 56%
- Total Cell Count [4]: 134
- Population Apoptotic (%) [5]: 63%
- Population Fragmented Nuclei (%) [5]: 19%
- Population Healthy Nuclei (%) [5]: 63%
- Population Hoechst High Intensity Objects (%) [5]: 1%
- Population Membrane Permeable-Phenotype (%) [5]: 0%
- Population Mitochondria Different-Phenotype (%) [5]: 4%
- Population Mitotic Cells (%) [5]: 36%
- Population Normal (%) [5]: 98%
- Population Pyknosed Nuclei (%) [5]: 17%
- Population Tubulin-Different-Phenotype (%) [5]: 32%
- Total Cell Count [5]: 170
- Population Apoptotic (%) [6]: 48%
- Population Fragmented Nuclei (%) [6]: 28%
- Population Healthy Nuclei (%) [6]: 51%
- Population Membrane Permeable-Phenotype (%) [6]: 5%
- Population Mitochondria Different-Phenotype (%) [6]: 3%
- Population Mitotic Cells (%) [6]: 51%
- Population Pyknosed Nuclei (%) [6]: 19%
- Population Tubulin-Different-Phenotype (%) [6]: 31%
- Total Cell Count [6]: 155
- Population Apoptotic (%) [7]: 36%
- Population Fragmented Nuclei (%) [7]: 13%
- Population Healthy Nuclei (%) [7]: 74%
- Population Hoechst High Intensity Objects (%) [7]: 7%
- Population Membrane Permeable-Phenotype (%) [7]: 1%
- Population Mitochondria Different-Phenotype (%) [7]: 7%
- Population Mitotic Cells (%) [7]: 63%
- Population Normal (%) [7]: 92%
- Population Pyknosed Nuclei (%) [7]: 11%
- Population Tubulin-Different-Phenotype (%) [7]: 39%
- Total Cell Count [7]: 172
- Population Apoptotic (%) [8]: 43%
- Population Fragmented Nuclei (%) [8]: 34%
- Population Healthy Nuclei (%) [8]: 48%
- Population Membrane Permeable-Phenotype (%) [8]: 3%
- Population Mitochondria Different-Phenotype (%) [8]: 10%
- Population Mitotic Cells (%) [8]: 56%
- Population Pyknosed Nuclei (%) [8]: 17%
- Population Tubulin-Different-Phenotype (%) [8]: 70%
- Total Cell Count [8]: 145
- Population Apoptotic (%) [9]: 40%
- Population Fragmented Nuclei (%) [9]: 14%
- Population Healthy Nuclei (%) [9]: 70%
- Population Hoechst High Intensity Objects (%) [9]: 7%
- Population Membrane Permeable-Phenotype (%) [9]: 0%
- Population Mitochondria Different-Phenotype (%) [9]: 5%
- Population Mitotic Cells (%) [9]: 59%
- Population Normal (%) [9]: 92%
- Population Pyknosed Nuclei (%) [9]: 14%
- Population Tubulin-Different-Phenotype (%) [9]: 35%
- Total Cell Count [9]: 160
- Population Apoptotic (%) [10]: 58%
- Population Fragmented Nuclei (%) [10]: 32%
- Population Healthy Nuclei (%) [10]: 52%
- Population Hoechst High Intensity Objects (%) [10]: 3%
- Population Membrane Permeable-Phenotype (%) [10]: 4%
- Population Mitochondria Different-Phenotype (%) [10]: 4%
- Population Mitotic Cells (%) [10]: 41%
- Population Normal (%) [10]: 96%
- Population Pyknosed Nuclei (%) [10]: 15%
- Population Tubulin-Different-Phenotype (%) [10]: 43%
- Total Cell Count [10]: 163
- Population Apoptotic (%) [11]: 57%
- Population Fragmented Nuclei (%) [11]: 10%
- Population Healthy Nuclei (%) [11]: 79%
- Population Hoechst High Intensity Objects (%) [11]: 5%
- Population Membrane Permeable-Phenotype (%) [11]: 0%
- Population Mitochondria Different-Phenotype (%) [11]: 13%
- Population Mitotic Cells (%) [11]: 42%
- Population Normal (%) [11]: 94%
- Population Pyknosed Nuclei (%) [11]: 9%
- Population Tubulin-Different-Phenotype (%) [11]: 51%
- Total Cell Count [11]: 155
- Population Apoptotic (%) [12]: 56%
- Population Fragmented Nuclei (%) [12]: 36%
- Population Healthy Nuclei (%) [12]: 51%
- Population Hoechst High Intensity Objects (%) [12]: 3%
- Population Membrane Permeable-Phenotype (%) [12]: 3%
- Population Mitochondria Different-Phenotype (%) [12]: 10%
- Population Mitotic Cells (%) [12]: 43%
- Population Normal (%) [12]: 96%
- Population Pyknosed Nuclei (%) [12]: 12%
- Population Tubulin-Different-Phenotype (%) [12]: 69%
- Total Cell Count [12]: 134
